Data taken from ChEMBL document CHEMBL1151906, “Discovery and structure-activity relationships of pentanedioic acid diamides as potent inhibitors of 11beta-hydroxysteroid dehydrogenase type I” (Bioorg Med Chem Lett, 2009).
≈ marks a conversion by molar mass, not a printed value. Each block holds one compound with its values, some of them ahead of it.

What was measured:
[1] = biological target: T1, 11-beta-hydroxysteroid dehydrogenase 1 (Homo sapiens, UniProt P28845); assay: Inhibition of human recombinant 11beta-HSD1 expressed in Escherichia coli assessed as cortisol level after 150 mins by HTRF assay
Target sequence in this assay (P28845 whole entry): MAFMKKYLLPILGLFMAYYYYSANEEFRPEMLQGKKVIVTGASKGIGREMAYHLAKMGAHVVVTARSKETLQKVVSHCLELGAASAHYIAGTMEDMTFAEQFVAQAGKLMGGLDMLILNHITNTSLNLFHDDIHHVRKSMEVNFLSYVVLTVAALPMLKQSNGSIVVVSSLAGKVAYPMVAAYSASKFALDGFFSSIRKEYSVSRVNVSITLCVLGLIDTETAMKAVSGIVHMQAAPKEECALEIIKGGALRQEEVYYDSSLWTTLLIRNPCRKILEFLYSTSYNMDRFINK

[2] = Drug absorption in rat assessed as recovery of unchanged drug in feces at 0.2 mg/kg, iv after 24 hrs; type: ADME, organism-based; design: dose 0.2 mg/kg, route intravenous; conditions: faeces, read-out: Drug uptake
In short: (§1)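 Male rats given a low-dose cassette (cocktail): 0.2 mg/kg i.v. and 0.5 mg/kg p.o.; plasma PK parameters are means of 3 rats. Unchanged drug recovered in faeces collected 0–24 h after each route.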

[3] = biological target: T2, 11-beta-hydroxysteroid dehydrogenase 1 (Mus musculus, UniProt P50172); assay: Inhibition of 11beta-HSD1 in mouse 3T3L1 cells assessed as cortisol level by HTRF assay; type: cell-based, 3T3-L1
In short: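 3T3L1 cells differentiated 5 days into adipocytes, then cultured 4 days before 150 min exposure to compound (10^-5–10^-7 M). Cortisol in the culture supernatant is measured by HTRF to give 11β-HSD1 activity.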

[4] = Bioavailability in rat at 0.2 mg/kg, iv and 0.5 mg/kg, po; type: ADME, organism-based; conditions: in vivo; in short: as §1
[5] = biological target: 11-beta-hydroxysteroid dehydrogenase 1 (Rattus norvegicus, UniProt P16232); assay: Inhibition of 11beta-HSD1 in rat liver microsome; type: microsomes
In short: (§2)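 Liver microsome fractions (2.5 µg) used as the enzyme source. Run in 30 mM Hepes pH 7.4 with 1 mM EDTA, 1 mM G-6P and cortisone/NADPH (200 nM/200 µM). Incubated 150 min at 37 °C, stopped with 18β-glycyrrhetinic acid, cortisol read by HTRF.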

[6] = Solubility in water; type: physicochemical
[7] = Half life in rat plasma at 0.2 mg/kg, iv and 0.5 mg/kg, po; type: ADME, organism-based; in short: as §1
[8] = biological target: T3, 11-beta-hydroxysteroid dehydrogenase type 2 (Homo sapiens, UniProt P80365); assay: Inhibition of human recombinant 11beta-HSD2 expressed in Escherichia coli assessed as cortisol level after 60 mins by HTRF assay
T3 sequence (P80365 whole entry): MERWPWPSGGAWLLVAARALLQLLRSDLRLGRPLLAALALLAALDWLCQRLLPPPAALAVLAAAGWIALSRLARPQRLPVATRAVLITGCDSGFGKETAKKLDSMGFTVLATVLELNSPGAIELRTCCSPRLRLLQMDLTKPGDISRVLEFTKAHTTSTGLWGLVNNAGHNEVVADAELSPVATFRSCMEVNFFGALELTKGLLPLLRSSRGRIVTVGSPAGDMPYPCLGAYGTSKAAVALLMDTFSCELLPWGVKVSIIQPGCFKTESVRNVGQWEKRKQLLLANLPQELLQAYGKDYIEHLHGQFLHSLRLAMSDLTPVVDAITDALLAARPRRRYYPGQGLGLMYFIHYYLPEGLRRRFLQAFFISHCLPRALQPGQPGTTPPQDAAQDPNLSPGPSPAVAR
In short: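 Enzyme is recombinant human 11β-HSD2 (E. coli-expressed) in 50 mM Tris pH 7.8 with 1 mM MgCl2 and 0.5 mM NAD. Reaction starts with 20 nM cortisol, runs at room temperature, and is stopped with carbenoxolone 10 µM. Cortisol is quantified by HTRF.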

[9] = biological target: T2, 11-beta-hydroxysteroid dehydrogenase 1; assay: Inhibition of 11beta-HSD1 in mouse liver microsome; in short: as §2
[10] = Volume of distribution at steady state in rat at 0.2 mg/kg, iv and 0.5 mg/kg, po; type: ADME, organism-based; conditions: in vivo, read-out: Vdss; in short: as §1
[11] = Protein binding in human serum; type: ADME, cell-free; conditions: read-out: PB (converted)
[12] = Drug absorption in rat assessed as recovery of unchanged drug in feces at 0.5 mg/kg, po after 24 hrs; type: ADME, organism-based; design: dose 0.5 mg/kg, route oral; conditions: faeces, read-out: Drug uptake; in short: as §1
[13] = Clearance in rat at 0.2 mg/kg, iv and 0.5 mg/kg, po; type: ADME, organism-based; conditions: in vivo; in short: as §1
[14] = biological target: T1, 11-beta-hydroxysteroid dehydrogenase 1; conditions: at 1 µM
Target sequence in this assay (P28845 whole entry, looked up): as the sequence (P28845 whole entry) above

[15] = biological target: T1, 11-beta-hydroxysteroid dehydrogenase 1; assay: Inhibition of human 11beta-HSD1
Target sequence in this assay (P28845 whole entry): as the sequence (P28845 whole entry) above

T2 sequence (P50172 whole entry): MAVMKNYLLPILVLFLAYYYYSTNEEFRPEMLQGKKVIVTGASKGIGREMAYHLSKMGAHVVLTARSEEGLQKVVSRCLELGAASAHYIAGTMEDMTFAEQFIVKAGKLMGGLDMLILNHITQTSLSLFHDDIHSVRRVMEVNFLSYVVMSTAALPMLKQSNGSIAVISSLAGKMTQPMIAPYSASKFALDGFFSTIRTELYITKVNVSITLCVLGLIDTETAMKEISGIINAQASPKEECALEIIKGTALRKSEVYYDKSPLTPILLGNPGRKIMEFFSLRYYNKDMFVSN
Sequence of 11-beta-hydroxysteroid dehydrogenase 1 (Rattus norvegicus, UniProt P16232) (P16232 whole entry): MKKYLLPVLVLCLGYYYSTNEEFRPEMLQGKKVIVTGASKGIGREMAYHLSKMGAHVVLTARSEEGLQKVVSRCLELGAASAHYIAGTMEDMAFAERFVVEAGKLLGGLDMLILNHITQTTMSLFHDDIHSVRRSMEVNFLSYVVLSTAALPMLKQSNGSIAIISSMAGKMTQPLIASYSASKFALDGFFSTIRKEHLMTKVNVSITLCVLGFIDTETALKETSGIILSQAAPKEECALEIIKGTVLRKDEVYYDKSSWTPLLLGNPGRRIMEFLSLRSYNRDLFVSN

Structure (SMILES): CC(C)(CC(=O)NC1CC1)CC(=O)N[C@H]1C2CC3CC1C[C@](C(=O)O)(C3)C2
IC50 [1]: > 1000 nM

Structure (SMILES): CN1CCN(C(=O)CC2(CC(=O)O)CCCC2)CC1
inhibition [14]: 0%

Structure (SMILES): O=C(CCCC(=O)NC1C2CC3CC(C2)CC1C3)NC1CC1 (stereo unspecified)
IC50 [1]: > 1000 nM

Structure (SMILES): O=C(O)CC1(CC(=O)NCc2ccc(F)cc2Cl)CCCC1
IC50 [15]: 1200 nM

Further compounds by falling IC50 [1], results first:

IC50 [1]: 550 nM
Structure (SMILES): CC(C)(CC(=O)NC1CC1)CC(=O)N[C@H]1C2CC3CC1C[C@@](O)(C3)C2

dose excreted at 24 h [2]: 20%
IC50 [3]: < 100 nM
bioavailability [4]: 30%
IC50 [5]: 980 nM
solubility [6]: 597 µg/mL (≈ 1710 µM)
half-life [7]: 72 min
IC50 [1]: 8 nM
IC50 [8]: > 10000 nM
IC50 [9]: 88 nM
Vd [10]: 2.7 L/kg
fraction unbound [11]: 0.6
dose excreted at 24 h [12]: 22%
clearance [13]: 30 mL/min/kg
Structure (SMILES): CC(C)(CC(=O)NC1CC1)CC(=O)N[C@H]1C2CC3CC1C[C@](O)(C3)C2

dose excreted at 24 h [2]: 24%
IC50 [3]: < 1000 nM
bioavailability [4]: 10%
IC50 [5]: 31 nM
solubility [6]: 491 µg/mL (≈ 1310 µM)
half-life [7]: 36 min
IC50 [1]: 8 nM
IC50 [8]: > 10000 nM
IC50 [9]: 10 nM
Vd [10]: 3.1 L/kg
fraction unbound [11]: > 0.8
dose excreted at 24 h [12]: 50%
clearance [13]: 55 mL/min/kg
Structure (SMILES): CC(C)(CC(=O)NC1CC1)CC(=O)N[C@H]1C2CC3CC1C[C@](C(N)=O)(C3)C2
